Active and inactive are the calls of the source. No cut-off for these calls is given here.
Tests used:
[1] = tested on: CWR22R; test: Antitumor activity against human 22Rv1 cells xenografted in NOD SCID mouse assessed as increase in cleaved PARP expression at 60 mg/kg, ip administered for 10 days by immunostaining analysis; assay type: functional, organism-based; settings: time 10.0 day
Summary of the method: (§1)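 Tumors came from 22Rv1 xenografts in male NSG mice dosed i.p. daily for 10 days. Cryosections (10 μm) were fixed in 4% PFA and permeabilized with 0.25% Triton X-100, then blocked with 10% goat serum. Primary antibodies (1:200) against MDM2, cleaved caspase-3, cleaved PARP or CD31 were applied overnight at 4 °C, followed by fluorescent secondaries (1:1,000, 2 h) and a DAPI counterstain. Fluorescence intensity quantified as mean ± SEM.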

[2] = target: E3 ubiquitin-protein ligase Mdm2 (Homo sapiens) (UniProt Q00987); test: Inhibition of MDM2 in human 22Rv1 cells assessed as increase in p53 expression upto 10 uM incubated at 24 hrs by Western blot analysis; assay type: cell-based
Summary of the method: (§2)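 22Rv1 or A375 cells grown to 80% confluence were exposed for 24 h to 1, 5 or 10 μM compound in DMEM. AMG-232 control ran at 100 nM–1 μM. Cells were lysed in RIPA with protease/phosphatase inhibitors, and 30 μg protein was run on SDS-PAGE/PVDF. Membranes were blocked in 5% milk and probed overnight at 4 °C for p53, c-PARP, MDM2 and GAPDH. Bands detected by HRP/ECL.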

[3] = target: E3 ubiquitin-protein ligase Mdm2 (Homo sapiens) (UniProt Q00987); test: Inhibition of MDM2 in human A-375 cells assessed as increase in PARP expression upto 10 uM incubated at 24 hrs by Western blot analysis; assay type: cell-based; summary of the method: as §2
[4] = target: E3 ubiquitin-protein ligase Mdm2 (Homo sapiens) (UniProt Q00987); test: Inhibition of MDM2 in human EU-1 cells assessed as increase in p21 expression upto 1 uM incubated at 8 hrs by Western blot analysis; assay type: cell-based
Summary of the method: (§3)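 EU-1 cells were treated at the doses and times indicated; for caspase-3, caspase-9 and PARP, 1 μM over a time course. Cells were lysed for 30 min in NaCl/Tris pH 8.0/EDTA/NP-40 buffer with protease inhibitors. Equal protein was run on SDS-PAGE and transferred to nitrocellulose. Membranes were blocked in milk, incubated with primary antibodies for 3 h at room temperature and HRP secondary for 1 h, then developed by ECL.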

[5] = tested on: A-375; test: Inhibition of colony formation in human A-375 cells assessed as reduction in number of clonogenic cells at 1 to 10 uM incubated for 10 days and subsequent media replacement with compound for every 3 days by crystal violet staining based microscopic analysis; assay type: functional, cell-based; settings: dose 1-10 µM, time 10.0 day
Summary of the method: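 A375 cells in log phase were seeded at 250 per well and incubated 48 h. They were then treated with 1, 5 or 10 μM for 10 days, with medium ± compound changed every 3 days. Colonies were methanol-fixed, stained with 0.5% crystal violet and counted by microscopy. Colony area expressed versus vehicle (100%) as mean ± SEM of three biological replicates.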

[6] = tested on: CWR22R; test: Antitumor activity against human 22Rv1 cells xenografted in NOD SCID mouse assessed as increase in cleaved caspase3 expression at 60 mg/kg, ip administered for 10 days by immunostaining analysis; assay type: functional, organism-based; settings: time 10.0 day; summary of the method: as §1
[7] = target: E3 ubiquitin-protein ligase XIAP (Homo sapiens) (UniProt P98170); test: Inhibition of XIAP in human EU-1 cells assessed as increase in caspase3 at 1 uM incubated upto 24 hrs by Western blot analysis; assay type: cell-based; summary of the method: as §3
[8] = tested on: CWR22R; test: Antitumor activity against human 22Rv1 cells xenografted in NOD SCID mouse assessed as decrease in MDM2 expression at 60 mg/kg, ip administered for 10 days by immunostaining analysis; assay type: functional, organism-based; settings: time 10.0 day; summary of the method: as §1
[9] = target: E3 ubiquitin-protein ligase Mdm2 (Homo sapiens) (UniProt Q00987); test: Inhibition of MDM2 in human EU-1 cells assessed as increase in PUMA expression upto 1 uM incubated at 8 hrs by Western blot analysis; assay type: cell-based; summary of the method: as §3
[10] = target: E3 ubiquitin-protein ligase Mdm2 (Homo sapiens) (UniProt Q00987); test: Inhibition of MDM2 in human EU-1 cells assessed as increase in p53 expression upto 1 uM incubated at 8 hrs by Western blot analysis; assay type: cell-based; summary of the method: as §3
[11] = tested on: CWR22R; test: Antitumor activity against human 22Rv1 cells xenografted in NOD SCID mouse assessed as inhibition of tumor growth at 60 mg/kg, ip administered for 10 days and measured every 3 days; assay type: functional, organism-based; settings: time 10.0 day
Summary of the method: (§4)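 Male humanized NSG mice, 8–9 weeks old, were injected s.c. in the right dorsal flank with 2 million 22Rv1 cells in medium/Matrigel 1:1. After ~14 days (mean tumor ~100 mm3), mice were randomized, n=5/group. Dosing was 60 mg/kg i.p. daily for 10 days in 5% DMSO/65% PEG400/30% saline, or vehicle alone. Caliper volume (a×b2×0.5) and body weight were recorded every 3 days.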

[12] = Antiproliferative activity against human EU-1 cells assessed as inhibition of cell growth incubated for 44 hrs by WST assay; assay type: functional, cell-based; settings: EU-1, 44 h
Summary of the method: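 Pediatric ALL-derived EU-1 cells grown in RPMI 1640 with 10% FBS, 2 mmol/L L-glutamine and penicillin/streptomycin at 37 °C, 5% CO2. Compounds given at graded concentrations for 44 h. WST (25 μg/well) then added for a further 4 h. OD read at 450 nm against a 620 nm reference, with cell-free wells for background.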

[13] = tested on: CWR22R; test: Antitumor activity against human 22Rv1 cells xenografted in NOD SCID mouse assessed as disruption of tumor vasculature at 60 mg/kg, ip administered for 10 days by immunostaining analysis; assay type: functional, organism-based; settings: time 10.0 day; summary of the method: as §1
[14] = target: E3 ubiquitin-protein ligase XIAP (Homo sapiens) (UniProt P98170); test: Inhibition of XIAP in human EU-1 cells assessed as increase in PARP at 1 uM incubated upto 24 hrs by Western blot analysis; assay type: cell-based; summary of the method: as §3
[15] = target: E3 ubiquitin-protein ligase Mdm2 (Homo sapiens) (UniProt Q00987); test: Inhibition of MDM2 in human 22Rv1 cells assessed as increase in PARP expression upto 10 uM incubated at 24 hrs by Western blot analysis; assay type: cell-based; summary of the method: as §2
[16] = tested on: MDA-MB-231; test: Antiproliferative activity against human MDA-MB-231 cells assessed as inhibition of cell growth incubated for 72 hrs by MTS assay; assay type: functional, cell-based; settings: MDA-MB-231, 72 h
Summary of the method: (§5)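 Cells seeded at 3,000–8,000 per well according to growth rate and incubated overnight. They were then exposed to compounds over 3 nM–100 μM for 72 h, four replicates per concentration. MTS added, 1.5 h in the dark at 37 °C, absorbance read at 490 nm. IC50 normalized to untreated cells and fitted by nonlinear regression.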

[17] = tested on: A-375; test: Antiproliferative activity against human A-375 cells assessed as inhibition of cell growth incubated for 72 hrs by MTS assay; settings: A-375, 72 h
[18] = tested on: CWR22R; test: Inhibition of colony formation in human 22Rv1 cells assessed as reduction in number of clonogenic cells incubated for 14 days and subsequent media replacement with compound for every 3 days by crystal violet staining based microscopic analysis; assay type: functional, cell-based; settings: dose 1-10 µM, time 14.0 day
Summary of the method: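 22Rv1 cells in log phase were seeded at 2,000 per well and incubated 72 h. They were then treated with 1, 5 or 10 μM for 14 days, with medium ± compound renewed every 3 days. Colonies were fixed in cold methanol, stained with 0.5% crystal violet and counted microscopically. Run in triplicate; area expressed relative to vehicle (100%) as mean ± SEM of three biological replicates.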

[19] = tested on: EU-1; test: Downregulation of MDM2 expression in human EU-1 cells upto 1 uM by Western blot analysis; assay type: functional, cell-based; settings: time 8.0 hrs, TDE = time-dependent effect; summary of the method: as §3
[20] = Toxicity in NOD SCID mouse assessed as body weight loss at 60 mg/kg, ip administered for 10 days and measured every 3 days; assay type: organism-based; settings: in vivo, 240 h, time 10 day; summary of the method: as §4
[21] = tested on: EU-1; test: Downregulation of MDM2 expression in human EU-1 cells incubated for 8 hrs by Western blot analysis; assay type: functional, cell-based; settings: dose <= 1.0 µM; summary of the method: as §3
[22] = tested on: CWR22R; test: Antiproliferative activity against human 22Rv1 cells assessed as inhibition of cell growth incubated for 72 hrs by MTS assay; assay type: functional, cell-based; settings: 22Rv1, 72 h; summary of the method: as §5
[23] = tested on: CWR22R; test: Antitumor activity against human 22Rv1 cells xenografted in NOD SCID mouse at 60 mg/kg, ip administered for 10 days and measured every 3 days; assay type: functional, organism-based; settings: time 10.0 day; summary of the method: as §4
[24] = target: E3 ubiquitin-protein ligase Mdm2 (Homo sapiens) (UniProt Q00987); test: Inhibition of MDM2 in human A-375 cells assessed as increase in p53 expression upto 10 uM incubated at 24 hrs by Western blot analysis; assay type: cell-based
Summary of the method: as §2, with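 “DMEM.” for “DMEM. AMG-232 control ran at 100 nM–1 μM.”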

[25] = target: E3 ubiquitin-protein ligase XIAP (Homo sapiens) (UniProt P98170); test: Inhibition of XIAP in human EU-1 cells assessed as increase in caspase-9 at 1 uM incubated upto 24 hrs by Western blot analysis; assay type: cell-based; summary of the method: as §3

Sequence of E3 ubiquitin-protein ligase Mdm2 (Homo sapiens) (Q00987 whole entry, looked up): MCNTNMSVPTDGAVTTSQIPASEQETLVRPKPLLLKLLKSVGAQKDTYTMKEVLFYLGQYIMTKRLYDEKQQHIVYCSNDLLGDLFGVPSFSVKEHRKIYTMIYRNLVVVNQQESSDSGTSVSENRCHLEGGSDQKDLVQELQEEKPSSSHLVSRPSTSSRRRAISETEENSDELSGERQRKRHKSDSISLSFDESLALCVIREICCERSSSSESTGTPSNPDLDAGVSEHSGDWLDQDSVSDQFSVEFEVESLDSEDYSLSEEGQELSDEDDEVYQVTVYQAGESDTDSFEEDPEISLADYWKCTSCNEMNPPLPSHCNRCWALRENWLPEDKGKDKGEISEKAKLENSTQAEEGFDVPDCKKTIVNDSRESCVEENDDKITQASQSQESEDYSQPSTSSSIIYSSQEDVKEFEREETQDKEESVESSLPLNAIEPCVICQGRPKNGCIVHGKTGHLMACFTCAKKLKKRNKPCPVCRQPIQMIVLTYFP
Sequence of E3 ubiquitin-protein ligase XIAP (Homo sapiens) (P98170 whole entry): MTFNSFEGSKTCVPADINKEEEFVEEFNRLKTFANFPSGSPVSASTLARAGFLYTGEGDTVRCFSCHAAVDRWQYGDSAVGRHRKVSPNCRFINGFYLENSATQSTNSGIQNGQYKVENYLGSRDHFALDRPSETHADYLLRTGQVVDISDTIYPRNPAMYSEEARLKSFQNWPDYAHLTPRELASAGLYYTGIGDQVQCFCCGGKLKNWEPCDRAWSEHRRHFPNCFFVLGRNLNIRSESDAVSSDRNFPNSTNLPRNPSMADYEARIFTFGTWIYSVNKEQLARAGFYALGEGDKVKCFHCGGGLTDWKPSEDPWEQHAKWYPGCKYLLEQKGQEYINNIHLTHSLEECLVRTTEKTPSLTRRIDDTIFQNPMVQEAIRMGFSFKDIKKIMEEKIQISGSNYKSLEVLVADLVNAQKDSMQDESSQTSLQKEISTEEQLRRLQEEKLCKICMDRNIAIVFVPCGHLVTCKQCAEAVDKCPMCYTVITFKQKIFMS

- inhibition [2]: Active
- inhibition [3]: Active
- inhibition [4]: Active
- inhibition [7]: Active
- inhibition [9]: Active
- inhibition [10]: Active
- inhibition [14]: Active
- inhibition [15]: Active
- IC50 [16]: 1500 nM
- IC50 [17]: 1000 nM
- inhibition [24]: Active
- inhibition [25]: Active
Structure (SMILES): CC(=O)c1cccc(NS(=O)(=O)c2ccc3c(c2)C2OCCC2C(c2ccc(C(=O)C(C)C)cc2)N3)c1 (stereo not given)
- Activity [1]: Active
- inhibition [5]: Active
- Activity [6]: Active
- Activity [8]: Active
- Activity [11]: Active
- IC50 [12]: 200 nM
- Activity [13]: Active
- inhibition [18]: Dose-Dependent Effect
- Activity [19]: Tde
- Activity [20]: Non-Toxic
- Activity [21]: Dose-Dependent Effect
- IC50 [22]: 5300 nM
- Activity [23]: Active

Source: ChEMBL document CHEMBL5321232, “Synthesis and biological evaluation of dual MDM2/XIAP inhibitors based on the tetrahydroquinoline scaffold” (Eur J Med Chem, 2023)
